Assay results from ChEMBL document CHEMBL2177013, “Synthesis and biological evaluation of tylophorine-derived dibenzoquinolines as orally active agents: exploration of the role of tylophorine e ring on biological activity” (J Med Chem, 2012).
Values after ≈ are worked out from the molar mass of the structure shown. Active and inactive are the calls of the source. The calls are words filed in the database; no cut-off is given here.

Experiments:
HepG2 = assay: Growth inhibition of human HepG2 cells; format: functional
Summary of the method: (§1)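 Cells seeded per well: NUGC-3 4500, HONE-1 6000, MCF-7 6500, NCI-H460 2500, HepG2 10000, A549 5000; A549 grown in RPMI 1640 with 2 g/L NaHCO₃, 2 mM L-glutamine and 10% FBS. GI₅₀ = concentration giving 50% growth inhibition, mean of at least three experiments each in duplicate. Paclitaxel served as positive control.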

MCF7 [1] = assay: Growth inhibition of human MCF7 cells; format: functional; summary of the method: as §1
[2] = Cytotoxicity against mouse RAW264.7 cells; format: cell-based
Summary of the method: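 RAW264.7 cells stimulated with LPS/IFNγ and compound-treated in parallel with the NO assay; CC50 taken as concentration giving 50% inhibition of cell growth. Mean of at least three experiments, each in duplicate.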

[3] = Growth inhibition of human HONE1 cells; format: functional; summary of the method: as §1
NCI-H460 [4] = assay: Growth inhibition of human NCI-H460 cells; format: functional; summary of the method: as §1
A549 [5] = assay: Growth inhibition of human A549 cells; format: functional; summary of the method: as §1
RAW264.7 [6] = assay: Antiinflammatory activity in mouse RAW264.7 cells assessed as inhibition of LPS-induced nitric oxide production incubated for 18 hrs by nitrate/nitrite assay; format: functional, cell-based; conditions: RAW264.7, 18 h
Summary of the method: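 RAW264.7 seeded 65000 cells/well, cultured 24 h, then medium replaced with complete medium containing IFNγ (20 ng/mL)/LPS (5 μg/mL) plus compound at various concentrations for 18 h; nitric oxide measured by Nitrate/Nitrite kit. EC50 as mean of at least three experiments, each in duplicate.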

NUGC-3 = assay: Growth inhibition of human NUGC3 cells; format: functional; summary of the method: as §1
[7] = system: Transmissible gastroenteritis virus; assay: Antiviral activity against Transmissible gastroenteritis virus infected in ST cells pre-treated 2 hrs before virus infection measured 6 hrs post virus infection by immunofluorescent assay; format: functional, organism-based; conditions: Alphacoronavirus 1, ST
Summary of the method: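 ST cells, with or without 2 h compound pretreatment (10 concentrations), infected with TGEV at MOI 10. Immunofluorescence with anti-spike and anti-nucleocapsid antibodies at 6 hpi. EC50 from dose–response curves, mean of at least three experiments, each in duplicate.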

SF-268 = assay: Growth inhibition of human SF268 cells; format: functional
Summary of the method: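 SF-268 glioblastoma cells seeded 7500 cells/well in 96-well plates; growth inhibition measured with compound. GI50 as mean of at least three experiments, each in duplicate; paclitaxel positive control.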

[8] = Solubility in DMA; format: physicochemical
[9] = Oral bioavailability in Sprague-Dawley rat at 3 mg/kg by HPLC-MS method; format: ADME, organism-based; conditions: in vivo
Summary of the method: (§2)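 Male rats (330−380 g, 9−10 weeks), jugular vein cannula implanted 1 day before, fasted. 3 mg/kg given iv or orally (n = 3) in DMA/PEG400 30/70 v/v. Blood (150 μL) drawn at 0, 2, 5 (iv only), 15, 30 min and 1, 2, 4, 6, 8, 12, 24 h; plasma analysed by HPLC-MS; noncompartmental analysis.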

[10] = Solubility in DMSO; format: physicochemical
Summary of the method: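 Compound dissolved in DMSO with sonication; maximal volume before precipitation measured and used to calculate saturation solubility.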

RAW264.7 [11] = assay: Reduction in LPS/INFgamma-induced COX2 protein expression in mouse RAW264.7 cells incubated for 20 hrs by Western blotting; format: functional, cell-based
Summary of the method: (§3)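 LPS/IFNγ-stimulated RAW264.7 cells treated with compound for 20 h. iNOS, COX-2 and GAPDH detected by Western blot; representative of at least three independent experiments.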

NCI-H460 [12] = assay: Down regulation of cyclin A2 expression in human NCI-H460 cells incubated for 24 hrs by Western blotting; format: functional, cell-based
NCI-H460 [13] = assay: Induction of c-Jun protein accumulation in human NCI-H460 cells incubated for 24 hrs by Western blotting; format: functional, cell-based
A549 [14] = assay: Down regulation of cyclin A2 expression in human A549 cells incubated for 24 hrs by Western blotting; format: functional, cell-based
MCF7 [15] = assay: Down regulation of cyclin A2 expression in human MCF7 cells incubated for 24 hrs by Western blotting; format: functional, cell-based
MCF7 [16] = assay: Induction of c-Jun protein accumulation in human MCF7 cells incubated for 24 hrs by Western blotting; format: functional, cell-based
A549 [17] = assay: Induction of c-Jun protein accumulation in human A549 cells incubated for 24 hrs by Western blotting; format: functional, cell-based
[18] = system: Transmissible gastroenteritis virus; assay: Antiviral activity against Transmissible gastroenteritis virus infected in ST cells assessed as reduction in caspase-3 activation pre-treated before virus infection measured 16 hrs post virus infection by Western blotting; format: functional, organism-based
Summary of the method: (§4)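 ST cells pretreated with compound, then infected with TGEV. Western blot for nucleocapsid (N) protein, caspase 3 (cleavage of procaspase 3) and GAPDH at 16 hpi. Representative of at least three independent experiments.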

[19] = system: Transmissible gastroenteritis virus; assay: Antiviral activity against Transmissible gastroenteritis virus infected in ST cells assessed as reduction in N-protein expression pre-treated before virus infection measured 16 hrs post virus infection by Western blotting; format: functional, organism-based; summary of the method: as §4
RAW264.7 [20] = assay: Reduction in LPS/INFgamma-induced iNOS protein expression in mouse RAW264.7 cells incubated for 20 hrs by Western blotting; format: functional, cell-based; summary of the method: as §3
[21] = Apparent elimination half life in Sprague-Dawley rat at 3 mg/kg, po by HPLC-MS method; format: ADME, organism-based; set-up: dose 3 mg/kg, route oral; conditions: in vivo, read-out: betat1/2(app) (converted); summary of the method: as §2
[22] = Clearance in Sprague-Dawley rat at 3 mg/kg, iv by HPLC-MS method; format: ADME, organism-based; set-up: dose 3 mg/kg, route intravenous; conditions: in vivo; summary of the method: as §2
[23] = Cmax in Sprague-Dawley rat at 3 mg/kg, po by HPLC-MS method; format: ADME, organism-based; set-up: dose 3 mg/kg, route oral; conditions: in vivo; summary of the method: as §2
[24] = Tmax in Sprague-Dawley rat at 3 mg/kg, po by HPLC-MS method; format: ADME, organism-based; set-up: dose 3 mg/kg, route oral; conditions: in vivo; summary of the method: as §2
[25] = Volume of distribution at steady state in Sprague-Dawley rat at 3 mg/kg, iv by HPLC-MS method; format: ADME, organism-based; set-up: dose 3 mg/kg, route intravenous; conditions: in vivo, read-out: Vdss; summary of the method: as §2
[26] = AUC (0 to infinity) in Sprague-Dawley rat at 3 mg/kg, iv by HPLC-MS method; format: ADME, organism-based; set-up: time infinity, dose 3 mg/kg, route intravenous; conditions: plasma
Summary of the method: (§5)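 Male rats (330−380 g, 9−10 weeks old), jugular vein cannulated 1 day before dosing, fasted; 3 mg/kg iv or oral in DMA/PEG400 (30/70, v/v), n = 3. Blood (150 μL) drawn at 0, 2, 5 (iv only), 15, 30 min and 1, 2, 4, 6, 8, 12, 24 h, kept on ice; plasma analysed by HPLC-MS; noncompartmental analysis.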

[27] = AUC (0 to infinity) in Sprague-Dawley rat at 3 mg/kg, po by HPLC-MS method; format: ADME, organism-based; set-up: dose 3 mg/kg, route oral, time infinity; conditions: plasma; summary of the method: as §5
[28] = Apparent elimination half life in Sprague-Dawley rat at 3 mg/kg, iv by HPLC-MS method; format: ADME, organism-based; set-up: dose 3 mg/kg, route intravenous; conditions: in vivo, read-out: betat1/2(app) (converted); summary of the method: as §2

Row | SMILES | GI50 (HepG2) [nM] | GI50 (MCF7 [1]) [nM] | CC50 [2] [nM] | GI50 [3] [nM] | GI50 (NCI-H460 [4]) [nM] | GI50 (A549 [5]) [nM] | EC50 (RAW264.7 [6]) [nM] | GI50 (NUGC-3) [nM] | EC50 [7] [nM] | GI50 (SF-268) [nM] | solubility [8] | solubility [10] [mM] | Activity (RAW264.7 [11]) | Activity (NCI-H460 [12]) | Activity (NCI-H460 [13]) | Activity (A549 [14]) | Activity (MCF7 [15]) | Activity (MCF7 [16]) | Activity (A549 [17]) | Activity [18] | other results
1 | COc1cc2c3c(c4cc(OC)c(OC)cc4c2cc1OC)C(O)CN(C(C)C)C3 (centres undefined) | 1860 | 1210 | > 4000 | 1710 | 1070 | 1230 | 2050 | 870 | 2740 |  |  |  |  |  |  |  |  |  |  |  | 
2 | COc1ccc(C2=C(c3ccc(OC)c(OC)c3)CN3CCC[C@H]3C2)cc1OC |  | 18500 |  | 17300 | 17000 |  |  | 14500 | 15400 | 24200 |  |  |  |  |  |  |  |  |  |  | 
3 | COc1cc2c3c(c4cc(OC)c(OC)cc4c2cc1OC)CN1CCCCC1C3 (centres undefined) |  | 110 |  | 140 | 100 |  |  | 140 | 30 | 140 | soluble | 12.3 (≈ 5.01 mg/mL) |  |  |  |  |  |  |  |  | bioavailability [9]: 53%
4 | CCN1CCc2c(c3cc(OC)c(OC)cc3c3cc(OC)c(OC)cc23)C1 | 1000 | 750 | > 4000 | 1570 | 1010 | 970 | 1420 | 620 | 1650 |  | soluble | 50 (≈ 19.1 mg/mL) |  |  |  |  |  |  |  |  | 
5 | COc1cc2c3c(c4cc(OC)c(OC)cc4c2cc1OC)CN(C(C)C)CC3 | 670 | 340 | > 4000 | 940 | 290 | 380 | 860 | 320 | 600 |  |  |  | Active | Active | Active | Active | Active | Active | Active | Active | Activity [19]: Active; Activity (RAW264.7 [20]): Active
6 | CCCCN1CCc2c(c3cc(OC)c(OC)cc3c3cc(OC)c(OC)cc23)C1 | 3040 | 1970 |  | 2750 | 2050 | 2220 |  | 1930 | 4390 |  | soluble | 45 (≈ 18.4 mg/mL) |  |  |  |  |  |  |  |  | 
7 | CCN1Cc2c(c3cc(OC)c(OC)cc3c3cc(OC)c(OC)cc23)C(O)C1 (centres undefined) | 360 | 160 | > 2000 | 440 | 170 | 190 | 380 | 150 | 340 |  |  |  | Active | Active | Active | Active | Active | Active | Active | Active | Activity [19]: Active; Activity (RAW264.7 [20]): Active
8 | CCN1CCc2c(c3cc(OC)c(OC)cc3c3cc(OC)ccc23)C1 | 660 | 370 |  | 570 | 300 | 400 |  | 320 | 580 |  |  |  | Active | Active | Active | Active | Active | Active | Active | Active | half-life [21]: 6.3 h; clearance [22]: 20 mL/min/kg; Cmax [23]: 535 ng/mL; Tmax [24]: 0.3 h; Vd [25]: 5.1 L/kg; AUC(0-inf) [26]: 2320 ng·h/mL; bioavailability [9]: 105%; AUC(0-inf) [27]: 2470 ng·h/mL; half-life [28]: 16 h; Activity [19]: Active; Activity (RAW264.7 [20]): Active
9 | COc1cc2c3c(c4cc(OC)c(OC)cc4c2cc1OC)CN1CCCCCC1C3 (centres undefined) |  | 960 |  | 1150 | 930 |  |  | 620 | 1050 | 960 |  |  |  |  |  |  |  |  |  |  | 
